PG9 Ab binder: binders of HIV-1 gp120 antibody PG9, primary screen, biochemical, TR-FRET; inhibition, % at 6.7 µM; TR-FRET gp120-PG9 antibody binding; HIV-1 gp120 / PG9 antibody interaction; hit rate 0.43% among 360,000; in the data active = inhibition above about 8.5%
MC4R antagonist: MC4R antagonists of cAMP signaling, primary screen, cell-based, TR-FRET, antagonist arm of biased-ligand search; MC4R-expressing cells, MTII-stimulated cAMP, LANCE TR-FRET; inhibition, % at 6.5 µM; Melanocortin receptor 4 (Homo sapiens), P32245; hit rate 0.48% among 360,000;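 active = inhibition above its plate's cutoff, the mean of tested wells on that plate plus 3 SD, cut at about 29% in these data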
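Material – human MC4R-expressing U2OS cells · Repeats – no replicates · Detection – TR-FRET with Eu-cAMP and labeled anti-cAMP, 671 nm · Times – compound 30 min, challenge 1 h, detection 1 h · Compound – single nominal compound dose of 6.5 µM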
NTR1 ag: agonists of human NTR1, primary screen, imaging, U2OS cells, beta-arrestin-GFP, high content; Neurotensin receptor type 1 (Homo sapiens), P30989; NTR1-U2OS beta-arrestin-GFP spot imaging, agonist mode; activation, % at 20 µM; hit rate 0.17% among 330,000; AID 493036, 2011;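 active = activation at or above 40% of the spot to cytoplasm intensity ratio, with at least 20 cells analyzed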
NR1D1 modulator: modulators of Rev-erb alpha DNA binding, primary screen, biochemical, FITC-DNA, fluorescence polarization, uHTS; activity, % at 10 µM; AID 1259318, 2017; Rev-erbα–FITC-DNA binding, 90 min; hit rate 0.79% among 370,000; Nuclear receptor subfamily 1 group D member 1 (Homo sapiens), P20393;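 active = activity above about 14%, limit read from the data; passing the limit was not always enough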
Target sequence (P20393 whole entry, looked up): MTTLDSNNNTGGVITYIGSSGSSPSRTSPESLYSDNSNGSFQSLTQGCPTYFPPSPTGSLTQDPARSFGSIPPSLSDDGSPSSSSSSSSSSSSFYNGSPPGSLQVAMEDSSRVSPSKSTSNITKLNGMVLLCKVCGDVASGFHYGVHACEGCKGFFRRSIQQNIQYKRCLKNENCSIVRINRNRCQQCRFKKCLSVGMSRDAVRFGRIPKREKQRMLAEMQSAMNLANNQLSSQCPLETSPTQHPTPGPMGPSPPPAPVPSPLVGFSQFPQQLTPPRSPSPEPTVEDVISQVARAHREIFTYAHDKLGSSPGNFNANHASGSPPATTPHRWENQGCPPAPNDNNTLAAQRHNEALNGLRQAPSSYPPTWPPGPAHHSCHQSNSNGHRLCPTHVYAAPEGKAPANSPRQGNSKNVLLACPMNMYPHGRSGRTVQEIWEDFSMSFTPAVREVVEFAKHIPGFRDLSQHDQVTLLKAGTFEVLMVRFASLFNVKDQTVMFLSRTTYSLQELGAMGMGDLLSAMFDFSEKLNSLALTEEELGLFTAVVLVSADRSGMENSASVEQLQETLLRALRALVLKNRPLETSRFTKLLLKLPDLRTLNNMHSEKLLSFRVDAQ
MC4R barr agon: MC4R agonists recruiting beta-arrestin, primary screen, cell-based, luminescence, agonist arm of biased-ligand search; Melanocortin receptor 4 (Homo sapiens), P32245; U2OS MC4R beta-arrestin complementation; percent of melanotan II response, DMSO zero; activation, % at 8.9 µM; hit rate 0.98% among 360,000; AID 540308, 2011;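 active = activation above a per-plate cutoff, the mean activation of sample wells on that plate plus 3 SD, cut at about 8% in these data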
Hits are given with their value; i = inactive; nt = no result given. Most compounds without a hit are left out; they make up all but 2.5% or so of the library.

SMILES	PG9 Ab binder	MC4R antagonist	NTR1 ag	NR1D1 modulator	MC4R barr agon
Cc1ccc(NC(=O)C(=O)NCCOc2ccc(Cl)cc2)c(C)c1	i	i	i	i	8.8
O=C(Nc1nnc(SCc2ccccc2)s1)c1cccc([N+](=O)[O-])c1	i	i	i	i	i
O=c1oc2ccccc2cc1-c1cn2cccnc2n1	i	i	i	i	i
Oc1cccc(Nc2nc(-c3ccccc3Cl)nc3ccccc23)c1	i	i	i	i	i
CCOC(=O)Cn1c(=NC(=O)CSC(C)=O)sc2ccccc21	i	i	i	i	i
Clc1ccc(-c2nnc(-c3ccc(Br)cc3)c(N3CCSCC3)n2)cc1	i	i	i	i	i
O=c1[nH]c(SCc2ccccc2Cl)nc2c1cnn2-c1ccccc1	i	i	i	i	9.3
C/C(=N\NC(=O)CNc1cccc(C(F)(F)F)c1)c1ccc(Br)cc1	i	i	i	i	8.3
COC(=O)c1sc(NC(=O)COc2cccc3ccccc23)nc1C	i	i	i	i	8.4
Cc1ccc(NC(=O)CSc2nnc(-c3ccc(S(=O)(=O)N4CCCC4)cc3)o2)cc1C	i	i	45.8	i	i
COc1cccc(-c2noc(-c3ccc(Cl)nc3)n2)c1	i	i	i	i	8.7
C=CCNC(=S)N/N=C/c1ccccc1OCCOc1ccccc1	i	i	i	i	8.9
Cc1ccc([N+](=O)[O-])cc1NC(=O)c1ccccc1	i	i	i	i	i
Cc1ccc(C(=O)Nc2ccc(OCc3ccccc3)cc2)cc1[N+](=O)[O-]	i	i	i	i	9.5
CS(=O)(=O)c1ccc(-c2cnc3c(NC=O)cc(-c4ccsc4)cn23)cc1	i	i	nt	i	i
Cc1ccccc1C(c1ncccc1C)N(C)C(=O)C1CCN(CCOc2ccc(Cl)cc2Cl)CC1 (stereo unspecified)	i	i	nt	i	9.2
Fc1ccc2nc(-c3ccc(CN4CCC(c5nc6ccccc6[nH]5)CC4)cc3)c(-c3ccccc3)nc2c1	i	nt	nt	i	nt
Cc1ccc(SCc2ccc(C(=O)Nc3cc([N+](=O)[O-])ccc3C)cc2)cc1	i	i	i	i	22.8
Oc1ccccc1Nc1nc(NCC2CCCO2)c2ccccc2n1 (stereo unspecified)	i	i	i	i	i
CCCCCC(=O)NC1CCCCN(Cc2cccc(Cl)c2)C1=O (stereo unspecified)	nt	nt	nt	i	nt
COc1ccc(NC(=O)CCCNS(=O)(=O)c2ccc3[nH]c(=O)oc3c2)cc1OC	nt	nt	nt	i	nt
Cc1ccc(NC(=O)c2nc[nH]c2C(=O)N[C@@H](C)c2ccccc2)cc1	i	i	i	i	i
COc1cccc(-c2cnc3c(NC(C)=O)cc(-c4ccc(C(=O)NC5CC5)cc4)cn23)c1	i	i	nt	i	8.8
O=c1c2ccccc2sc2ccccc12	i	i	nt	i	i
COC(=O)N/N=C/c1ccccc1OCCOc1ccc(OC)cc1	i	i	i	i	i
SMILES	PG9 Ab binder	MC4R antagonist	NTR1 ag	NR1D1 modulator	MC4R barr agon
Clc1cc(Cl)cc(Nc2ncnc(-n3cccc3)n2)c1	i	i	i	i	9.0
COCCCNC(=O)c1cccn2c(=O)c3cc4ccccc4cc3nc12	i	i	i	i	9.1
CCc1ccc(CNC(=O)CCCn2c(=O)c3cccn3c3cccnc32)cc1	i	i	i	i	i
COc1ccc2[nH]c3c(c2c1)CCN[C@]31C(=O)N(Cc2cn(Cc3ccccc3)nn2)c2ccc(F)cc21	nt	nt	nt	i	nt
Cc1cccc2c1NC(=O)C2(c1ccc(O)cc1)c1ccc(O)cc1	i	i	i	i	86.8
COc1ccc(C2Nc3ccccc3C(=O)N2Cc2ccc(C)o2)cc1COc1c(C)cccc1C (stereo unspecified)	nt	nt	nt	i	nt
COc1ccc(C[C@H]2CN3C(=NC[C@@H]3Cc3ccccc3)N2CCNC(=O)c2ccc(C)c(Br)c2)cc1	nt	i	i	nt	23
O=S(=O)(c1ccccc1)N1CCN(c2cccc(Cl)c2)CC1	i	i	i	i	i
COc1cc(OC)cc(C(=O)Nc2cc(-c3cn4cccnc4n3)ccc2C)c1	i	i	i	i	i
COc1ccc2nc(NC(=O)Cn3cnc4ccccc4c3=O)sc2c1	i	i	i	i	8.3
Fc1cccc(/C=N/Nc2ccc(Cl)nn2)c1	i	i	i	i	12.4
C=CCOc1cccc(C(=O)/C=C2/C(=O)Nc3ccccc32)c1	i	i	66	i	i
O=C1c2cccc3cccc(c23)C(=O)N1c1ccccn1	i	i	i	i	i
C=CCNc1nc(-c2cccc(OC)c2O)nc2ccccc12	i	i	i	i	9.4
COc1ccc(CCNC(=O)c2sc3cc(C)ccc3c2Cl)cc1	i	i	i	i	9.4
O=C1CCC[C@H]2C[C@H](NCc3ccccc3Cl)CC[C@]23CCCN13	nt	nt	nt	i	nt
O=C(N[C@@H](Cc1cccnc1)C(=O)N1CCC[C@H]1C(=O)NCCc1ccccc1Cl)c1ccc(Cl)c(Cl)c1	i	nt	nt	i	nt
NS(=O)(=O)c1ccc(N2N=C(c3ccccc3)CC2c2ccccc2)cc1 (stereo unspecified)	i	i	i	i	i
CCC(C)NC(=O)C1CCN(S(=O)(=O)c2ccc3[nH]c(=O)oc3c2)CC1 (stereo unspecified)	nt	nt	nt	i	nt
CN(C)[C@@H]1CCN(c2cccc3c2S(=O)(=O)N(C2CC2)CCCO3)C1	nt	nt	nt	i	nt
Cc1ccc2c(Cl)c(C(=O)NCCc3ccccc3)sc2c1	i	i	i	i	i
Cc1cc(-c2nnc3n2N=C(c2ccc(-c4ccccc4)cc2)CS3)n[nH]1	i	i	i	i	9.3
Cn1c(SCC(=O)Nc2ccc(F)cc2)nc2c([nH]c3ccccc32)c1=O	i	i	i	i	i
O=C(CCc1ccccc1)N=C1SC2CS(=O)(=O)CC2N1Cc1ccccc1 (stereo unspecified)	i	i	i	i	8.9
O=C(NCc1ccc(Cl)cc1)OCCN1C(=O)CCC12CCC(c1ccccc1)CC2 (stereo unspecified)	nt	nt	nt	i	nt
COc1ccc2cc3cc(C(=O)NCCc4ccc(OC)c(OC)c4)oc3nc2c1	i	i	i	i	i

Screening results: PubChem BioAssay, several laboratories
